{"source": "paper PMC10439066", "about": "(Drugs in R&D, 2023)", "key": {"[1]": {"tested_on": "adult premenopausal women with endometriosis-related pain symptoms", "test": "AKRENDO1 phase IIa trial, adverse events", "type": "in vivo, human", "method_in_brief": "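Randomized, placebo-controlled phase IIa trial in women ≥18 years with surgically or imaging-confirmed endometriosis who met defined pain criteria. Oral dosing: 3 mg OD, 10 mg OD, 30 mg OD, 30 mg BID, 60 mg BID, or placebo for 12 weeks. Visits at days 10, 28, 56 and 84 (±4 d), plus follow-up 2 weeks after end of treatment. Incidence of AEs, SAEs and TEAEs recorded.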"}, "recombinant human AKR1C1": {"target": "T1, recombinant human AKR1C1 (Homo sapiens, UniProt Q04828)", "T1 sequence (Q04828 1-323)": "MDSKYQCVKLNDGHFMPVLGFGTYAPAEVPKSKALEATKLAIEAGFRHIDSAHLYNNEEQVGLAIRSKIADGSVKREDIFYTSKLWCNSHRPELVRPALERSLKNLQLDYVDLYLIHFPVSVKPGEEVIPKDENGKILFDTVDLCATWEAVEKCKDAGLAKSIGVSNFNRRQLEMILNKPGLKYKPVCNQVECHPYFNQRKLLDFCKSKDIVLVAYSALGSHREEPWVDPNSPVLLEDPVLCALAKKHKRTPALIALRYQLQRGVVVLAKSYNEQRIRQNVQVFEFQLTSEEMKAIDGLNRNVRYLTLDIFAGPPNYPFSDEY", "test": "Related enzyme screen", "type": "biochemical", "settings": "preclinical screen"}, "recombinant human AKR1C4": {"target": "T2, recombinant human AKR1C4 (Homo sapiens, UniProt P17516)", "T2 sequence (P17516 1-323)": "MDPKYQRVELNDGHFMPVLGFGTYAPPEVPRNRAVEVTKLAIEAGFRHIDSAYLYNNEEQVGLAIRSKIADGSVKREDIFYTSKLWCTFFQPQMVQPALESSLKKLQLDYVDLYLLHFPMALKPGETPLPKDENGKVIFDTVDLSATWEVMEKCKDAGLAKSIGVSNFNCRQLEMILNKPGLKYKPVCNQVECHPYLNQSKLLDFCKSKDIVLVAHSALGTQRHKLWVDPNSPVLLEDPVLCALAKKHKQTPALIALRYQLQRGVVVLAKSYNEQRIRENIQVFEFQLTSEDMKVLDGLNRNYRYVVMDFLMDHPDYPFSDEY", "test": "Related enzyme screen", "type": "biochemical", "settings": "preclinical screen"}, "AKR1C3": {"target": "T3, AKR1C3 (Homo sapiens, UniProt P42330)", "T3 sequence (P42330 1-323)": "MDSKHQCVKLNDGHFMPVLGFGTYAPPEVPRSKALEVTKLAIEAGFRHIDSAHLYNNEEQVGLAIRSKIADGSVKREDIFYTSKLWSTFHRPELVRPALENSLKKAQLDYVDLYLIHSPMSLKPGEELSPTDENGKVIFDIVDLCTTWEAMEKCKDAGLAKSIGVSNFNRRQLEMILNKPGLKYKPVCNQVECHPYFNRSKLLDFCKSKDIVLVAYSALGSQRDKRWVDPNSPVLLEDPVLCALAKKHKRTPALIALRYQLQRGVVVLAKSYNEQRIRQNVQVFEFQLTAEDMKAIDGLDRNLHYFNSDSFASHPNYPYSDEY", "test": "AKR1C3 biochemical assay", "settings": "in vitro"}}, "note": "pIC50: −log10 of the molar value."}
{"compound": "CN(CCC(=O)O)C(=O)c1ccc2c(c1)CC[C@@H]1[C@@H]2CC[C@]2(C)C(c3cncc(F)c3)=CC[C@@H]12", "note": "[BAY1128688]", "values": [{"measurement": "Any AE", "setting": "[1]; 3 mg OD n = 11", "result": "8 (72.7) Number (%)"}, {"measurement": "Any SAE", "setting": "[1]; 3 mg OD n = 11", "result": "1 (9.1) Number (%)"}, {"measurement": "Any TEAE", "setting": "[1]; 3 mg OD n = 11", "result": "5 (45.5) Number (%)"}, {"measurement": "Any TESAE", "setting": "[1]; 3 mg OD n = 11", "result": "1 (9.1) Number (%)"}, {"measurement": "Discontinuation due to TEAE", "setting": "[1]; 3 mg OD n = 11", "result": "0 Number (%)"}, {"measurement": "Discontinuation due to TESAE", "setting": "[1]; 3 mg OD n = 11", "result": "0 Number (%)"}, {"measurement": "Procedure-related TEAE", "setting": "[1]; 3 mg OD n = 11", "result": "0 Number (%)"}, {"measurement": "SAE related to procedure", "setting": "[1]; 3 mg OD n = 11", "result": "0 Number (%)"}, {"measurement": "Study-drug-related SAE", "setting": "[1]; 3 mg OD n = 11", "result": "0 Number (%)"}, {"measurement": "Study-drug-related TEAE", "setting": "[1]; 3 mg OD n = 11", "result": "4 (36.4) Number (%)"}, {"measurement": "participants with TEAEs", "setting": "[1]; 10 mg OD", "result": 32.3, "unit": "%"}, {"measurement": "participants with study-drug-related TEAEs", "setting": "[1]; 10 mg OD", "result": 9.7, "unit": "%"}, {"measurement": "Any AE", "setting": "[1]; 10 mg OD n = 31", "result": "16 (51.6) Number (%)"}, {"measurement": "Any SAE", "setting": "[1]; 10 mg OD n = 31", "result": "0 Number (%)"}, {"measurement": "Any TEAE", "setting": "[1]; 10 mg OD n = 31", "result": "10 (32.3) Number (%)"}, {"measurement": "Any TESAE", "setting": "[1]; 10 mg OD n = 31", "result": "0 Number (%)"}, {"measurement": "Discontinuation due to TEAE", "setting": "[1]; 10 mg OD n = 31", "result": "1 (3.2) Number (%)"}, {"measurement": "Discontinuation due to TESAE", "setting": "[1]; 10 mg OD n = 31", "result": "0 Number (%)"}, {"measurement": "Procedure-related TEAE", "setting": "[1]; 10 mg OD n = 31", "result": "0 Number (%)"}, {"measurement": "SAE related to procedure", "setting": "[1]; 10 mg OD n = 31", "result": "0 Number (%)"}, {"measurement": "Study-drug-related SAE", "setting": "[1]; 10 mg OD n = 31", "result": "0 Number (%)"}, {"measurement": "Study-drug-related TEAE", "setting": "[1]; 10 mg OD n = 31", "result": "3 (9.7) Number (%)"}, {"measurement": "Any AE", "setting": "[1]; 30 mg BID n = 11", "result": "7 (63.6) Number (%)"}, {"measurement": "Any SAE", "setting": "[1]; 30 mg BID n = 11", "result": "0 Number (%)"}, {"measurement": "Any TEAE", "setting": "[1]; 30 mg BID n = 11", "result": "6 (54.5) Number (%)"}, {"measurement": "Any TESAE", "setting": "[1]; 30 mg BID n = 11", "result": "0 Number (%)"}, {"measurement": "Discontinuation due to TEAE", "setting": "[1]; 30 mg BID n = 11", "result": "2 (18.2) Number (%)"}, {"measurement": "Discontinuation due to TESAE", "setting": "[1]; 30 mg BID n = 11", "result": "0 Number (%)"}, {"measurement": "Procedure-related TEAE", "setting": "[1]; 30 mg BID n = 11", "result": "0 Number (%)"}, {"measurement": "SAE related to procedure", "setting": "[1]; 30 mg BID n = 11", "result": "0 Number (%)"}, {"measurement": "Study-drug-related SAE", "setting": "[1]; 30 mg BID n = 11", "result": "0 Number (%)"}, {"measurement": "Study-drug-related TEAE", "setting": "[1]; 30 mg BID n = 11", "result": "2 (18.2) Number (%)"}, {"measurement": "participants with TEAEs", "setting": "[1]; 30 mg OD", "result": 90.0, "unit": "%"}, {"measurement": "Any AE", "setting": "[1]; 30 mg OD n = 10", "result": "9 (90.0) Number (%)"}, {"measurement": "Any SAE", "setting": "[1]; 30 mg OD n = 10", "result": "2 (20.0) Number (%)"}, {"measurement": "Any TEAE", "setting": "[1]; 30 mg OD n = 10", "result": "9 (90.0) Number (%)"}, {"measurement": "Any TESAE", "setting": "[1]; 30 mg OD n = 10", "result": "2 (20.0) Number (%)"}, {"measurement": "Discontinuation due to TEAE", "setting": "[1]; 30 mg OD n = 10", "result": "0 Number (%)"}, {"measurement": "Discontinuation due to TESAE", "setting": "[1]; 30 mg OD n = 10", "result": "0 Number (%)"}, {"measurement": "Procedure-related TEAE", "setting": "[1]; 30 mg OD n = 10", "result": "0 Number (%)"}, {"measurement": "SAE related to procedure", "setting": "[1]; 30 mg OD n = 10", "result": "0 Number (%)"}, {"measurement": "Study-drug-related SAE", "setting": "[1]; 30 mg OD n = 10", "result": "1 (10.0) Number (%)"}, {"measurement": "Study-drug-related TEAE", "setting": "[1]; 30 mg OD n = 10", "result": "4 (40.0) Number (%)"}, {"measurement": "participants with study-drug-related TEAEs", "setting": "[1]; 60 mg BID", "result": 51.9, "unit": "%"}, {"measurement": "Any AE", "setting": "[1]; 60 mg BID n = 27", "result": "23 (85.2) Number (%)"}, {"measurement": "Any SAE", "setting": "[1]; 60 mg BID n = 27", "result": "1 (3.7) Number (%)"}, {"measurement": "Any TEAE", "setting": "[1]; 60 mg BID n = 27", "result": "21 (77.8) Number (%)"}, {"measurement": "Any TESAE", "setting": "[1]; 60 mg BID n = 27", "result": "1 (3.7) Number (%)"}, {"measurement": "Discontinuation due to TEAE", "setting": "[1]; 60 mg BID n = 27", "result": "3 (11.1) Number (%)"}, {"measurement": "Discontinuation due to TESAE", "setting": "[1]; 60 mg BID n = 27", "result": "0 Number (%)"}, {"measurement": "Procedure-related TEAE", "setting": "[1]; 60 mg BID n = 27", "result": "2 (7.4) Number (%)"}, {"measurement": "SAE related to procedure", "setting": "[1]; 60 mg BID n = 27", "result": "0 Number (%)"}, {"measurement": "Study-drug-related SAE", "setting": "[1]; 60 mg BID n = 27", "result": "1 (3.7) Number (%)"}, {"measurement": "Study-drug-related TEAE", "setting": "[1]; 60 mg BID n = 27", "result": "14 (51.9) Number (%)"}, {"measurement": "activity against related enzyme", "setting": "recombinant human AKR1C1", "result": "no relevant activity"}, {"measurement": "activity against related enzyme", "setting": "recombinant human AKR1C4", "result": "no relevant activity"}, {"measurement": "pIC50", "setting": "AKR1C3", "result": "> 8.70"}]}
